# Assay outcomes as filed in PubChem.
# Sampled rows, rich in hits. Any-hit rate of the full collection: about 2.3%.
# MT1-MMP act inh – blocks activation of human MT1-MMP | P50281 | HT1080 RFP-PRO-GFP cells, GFP/RFP ratio fluorescence, overnight; percent of plate control window, DMSO zero | GFP/RFP ratio change, % at 20 µM | 360,000 tested, 0.061% active | AID 651647;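 active means GFP/RFP ratio change of at least 30% with cell ATP level not reduced by more than half and red fluorescence within 50% of control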
#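 Assay system: RFP-PRO-GFP reporter HT1080 cells; read-out basis: GFP/RFP fluorescence ratio; benchmarks: DMSO wells and RFP-L50D-GFP cells; doses: 20 µM single dose, 1% DMSO; schedule: overnight cell settling, then overnight compound exposure, 37 °C, 5% CO2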
# SKN-1 block – C. elegans SKN-1 inhibition; AID 624304; inhibition, % at 21.8 µM; C. elegans VP596 Pgst-4::GFP/RFP ratio, acrylamide-induced, 24 h; 360,000 tested, 0.49% active;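 active means interference check ratio from 0.5 to 1.5 plus GFP to RFP signal ratio inhibition reaching or exceeding a fixed threshold, cut at about 30% in these data, passing the limit was not always enough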
# MPTP inh – blocks calcium-induced mitochondrial swelling | 360,000 tested, 1.4% active | isolated mouse mitochondria, Ca2+ swelling absorbance, 30 min | inhibition, % at 10 µM | AID 602449;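 active means inhibition of 50% or more, scaled per plate between neutral and stimulator controls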;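 further: 0% = DMSO wells given calcium and 100% = 1 mM EGTA wells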
# ATG4B inh – inhibitors of human ATG4B cysteine protease; 340,000 tested, 0.51% active; inhibition, % at 8.33 µM; ATG4B cleavage of LC3-PLA2, NBD-HPC fluorescence, 1 h; AID 504462; Q9Y4P1; in the data active means inhibition above about 40%
# Target sequence (Q9Y4P1 whole entry, looked up): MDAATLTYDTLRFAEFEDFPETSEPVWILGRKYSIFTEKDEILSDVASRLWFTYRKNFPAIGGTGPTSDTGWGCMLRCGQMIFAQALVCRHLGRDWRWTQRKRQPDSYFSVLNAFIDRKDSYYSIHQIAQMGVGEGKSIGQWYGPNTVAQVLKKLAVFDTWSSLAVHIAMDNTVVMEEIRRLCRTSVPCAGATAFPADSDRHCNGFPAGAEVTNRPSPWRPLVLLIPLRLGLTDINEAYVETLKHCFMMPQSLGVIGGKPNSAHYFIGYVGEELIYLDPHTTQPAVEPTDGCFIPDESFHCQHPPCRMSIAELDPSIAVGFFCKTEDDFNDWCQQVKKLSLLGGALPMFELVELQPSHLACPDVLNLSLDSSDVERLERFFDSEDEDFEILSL
# MPTP counter – membrane potential counter-screen of mitochondrial pore inhibitors | shares compounds with MPTP inh | isolated mitochondria, Rhodamine 123 fluorescence | inhibition, % at 10 µM | 5,000 tested, 78% active; in the data active means inhibition above about 22%;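 further: 0% = DMSO vehicle and 100% = positive control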
# MPTP swell DR – dose response confirmation of mitochondrial permeability transition pore inhibitors; shares compounds with MPTP inh; 780 tested, 58% active; AID 651561; IC50, µM; isolated mitochondria swelling, absorbance; in the data active means IC50 below about 20 µM
# MPTP cs DR – counter-screen for mitochondrial permeability transition pore inhibitors, dose response; shares compounds with MPTP inh; isolated mitochondria counterscreen, fluorescence read-out; IC50, µM; 780 tested, 49% active; AID 651564; in the data active means IC50 below about 80 µM
# * = called active by the depositor; i = inactive; . = no result shown; + = active, no number.
SMILES,MT1-MMP act inh,SKN-1 block,MPTP inh,ATG4B inh,MPTP counter,others
C[C@@H]1CCCCO[C@H](CN(C)Cc2ccc(C(F)(F)F)cc2)[C@@H](C)CN([C@H](C)CO)C(=O)c2cc(NS(=O)(=O)c3cn(C)cn3)ccc2O1,4,-1,0,.,.,
O=C(COC(=O)c1cc(-c2cccc3ccccc23)nc2ccccc12)NC1CCS(=O)(=O)C1 (stereo unspecified),-13,44,0,-23,.,
O=C(Cc1c(F)c(F)c(F)c(F)c1F)Nc1nc(-c2ccccc2)cs1,4,12,54*,22,92*,
Cc1cccc(OCCC(=O)Nc2ccc(F)c(Cl)c2)c1,-6,3,78*,11,79*,
Cc1ccc(C)c(NC(=O)C(Sc2nc3ccc(C)cc3[nH]2)c2ccccc2)c1 (stereo unspecified),-31,5,84*,-6,92*,
Cc1ccc(S(=O)(=O)N2CCOCC2)cc1NC(=O)c1ccc(F)cc1F,-2,17,-3,-3,.,
CN(C)c1ccc(C(c2ccc(N(C)C)cc2)C(O)c2ccccc2)cc1 (stereo unspecified),1,-12,-1,18,.,
CC(C)(C)c1ccc(OCCCn2ccnc2)cc1,6,-27,+,-2,10,MPTP swell DR=13*;MPTP cs DR=27*
COc1ccc(NC(=O)C2Cc3c(-c4ccc5c(c4)OCO5)ccnc3O2)cc1OC (stereo unspecified),6,5,96*,.,89*,
CCOc1ccccc1N1CCN(C(=O)Nc2ccc(F)c(Cl)c2)CC1,8,4,88*,20,93*,
C[C@H]1c2cccc(O)c2C(=O)C2C(=O)C3(O)C(=O)C(C(N)=O)C(=O)[C@@H](N(C)C)[C@@H]3[C@@H](O)[C@@H]21 (stereo partly specified),-10,12,90*,37,5,
CCCSc1nnc(NC(=O)Nc2ccccc2)s1,-4,-1,90*,-4,78*,
Clc1ccc(/C=C/c2nc3ccccc3[nH]2)c(Cl)c1,6,-13,86*,-2,79*,
COc1ccc(S(=O)(=O)Nc2ccc3c(c2)OCO3)cc1OC,0,7,1,-6,.,
O=C(NNC(=S)Nc1cccc(C(F)(F)F)c1)c1ccc(Cl)cc1Cl,6,4,101*,18,89*,
CCOC(=O)C(=NCCCN1CCOCC1)NNc1cccc(C(F)(F)F)c1,-3,8,2,-8,.,
O=S(=O)(Nc1ccc2c(c1)OCCO2)c1ccc2oc3ccccc3c2c1,-4,4,68*,-16,81*,
NC(=O)CSc1nnc(COc2cccc3ccccc23)o1,-7,4,1,-4,.,
Nc1nc(N)c2ncn(C3C=CC(CO)C3)c2n1 (stereo unspecified),6,11,-1,.,.,
Cc1ccc(-c2[nH]ncc2/C=N/n2c(COc3ccccc3)nc3ccccc3c2=O)cc1,-3,8,-1,-9,.,
Cc1nn(CC(C)C)c(Cl)c1C(=O)NCC1CCCO1 (stereo unspecified),-3,-1,-2,.,.,
CCN(CC)c1ccc(/C=C2/C(=O)c3ccc(C(=O)O)cc3C2=O)cc1,-30,52*,72*,2,-34,
Cc1ccc(NC(=O)C(C)c2ccc([N+](=O)[O-])cc2)cc1Cl (stereo unspecified),8,5,80*,-12,87*,
O=S(=O)(Nc1nc2ccccc2s1)c1ccc(Cl)s1,-3,-8,78*,4,80*,
O=C(/C=C/[C@H]1O[C@@H](n2ccc(=O)[nH]c2=O)[C@H](O)[C@@H]1O)N1CCN(CCc2ccccc2)CC1,6,6,0,.,.,
SMILES,MT1-MMP act inh,SKN-1 block,MPTP inh,ATG4B inh,MPTP counter,others
O=C(NC1CCS(=O)(=O)C1)C12CC3CC(CC(C3)C1)C2 (stereo unspecified),5,17,-2,0,.,
O=C(NCCc1ccc(F)cc1)Nc1ccc([N+](=O)[O-])cc1,3,2,82*,16,79*,
COC1(NS(=O)(=O)c2ccc(Br)cc2)C(C)=CC(=O)C=C1C,1,4,78*,-4,4,MPTP swell DR=i;MPTP cs DR=>80
CCOC(=O)C1(Cc2ccc(OC)cc2)CCN(S(C)(=O)=O)CC1,4,14,-3,-3,.,
CC(=O)Nc1ccc(NC(=O)/C=C/c2ccc(Cl)cc2)cc1,8,10,1,2,.,
COc1cccc(OCc2cc(C(=O)N3CCC(c4ccncc4)CC3)no2)c1,1,4,80*,-12,75*,
COc1ccc(Cc2nnc(NS(=O)(=O)c3ccc([N+](=O)[O-])cc3)s2)cc1,-3,-4,1,-14,.,
O=C(NCCc1ccc(Cl)cc1)Nc1ccc(F)cc1,1,0,1,-6,.,
COc1ccc(CCNC(=O)c2[nH]c(C)c(C(C)=O)c2C)cc1,5,-11,-1,-3,.,
c1ccc2sc(NC3=NCN(C4CCCCCC4)CN3)nc2c1,5,14,95*,-9,20,
CCOC(=O)C1CCN(C(=O)C2COc3ccccc3O2)CC1 (stereo unspecified),2,-5,0,-2,.,
c1ccc2c(Nc3nc(-c4ccncc4)nc4ccccc34)cccc2c1,-3,6,14,0,.,
CC(O)(c1cccc(F)c1)c1nc(-c2cccc(C(F)(F)F)c2)cs1 (stereo unspecified),0,23,7,.,.,
O=C(N/N=C/c1cccc([N+](=O)[O-])c1)c1nc2ccccc2c(=O)[nH]1,-1,-8,5,10,.,
COc1cc(NC(=O)CSCC(=O)Nc2cccc(C(F)(F)F)c2)c(Cl)cc1Cl,9,5,58*,-7,63*,
Cc1nnsc1C(=O)Nc1ccc(Cl)cc1,3,5,6,1,.,
O=C1/C(=C/c2ccccc2[N+](=O)[O-])COc2ccccc21,-13,-3,-3,1,.,
O=C(OCC(=O)N1CCN(c2ccccc2)CC1)c1cc(F)c(F)cc1Cl,-4,0,-1,.,.,
C=CCNc1nc(-c2c(C)nc3sccn23)cs1,3,17,9,0,.,
Cc1sc2ncnc(N3CCCCC3)c2c1C,-4,7,1,18,.,
CN(C)CCCN(C(=O)c1ccc([N+](=O)[O-])s1)c1nc2cc3c(cc2s1)OCCO3,2,21,-2,-17,.,
COc1ccc(Cl)cc1NC(=O)NC1CCCCC1,0,9,1,8,.,
O=c1c2ccccc2c(-c2cccc(C(F)(F)F)c2)nn1-c1ccccc1,-2,-8,2,12,.,
S=C(Nc1ccc(Nc2ccccc2)cc1)NC1CCCCCC1,-2,14,63*,12,66*,
COc1cc(NC(=O)c2cc(-c3cccc(O)c3)on2)cc(OC)c1OC,1,8,110*,-2,14,MPTP swell DR=2.6*;MPTP cs DR=>80
